The source made the active and inactive calls. No cut-off for these calls is given here.
Key:
[1] = test system: Radical scavenging activity; assay: Antioxidant activity assessed as inhibition of DPPH free radical scavenging activity; type: functional
[2] = Inhibition of NOX-dependent ROS production in mouse BV2 cells by chemiluminescence assay; type: cell-based; settings: BV-2
Method in brief: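 BV2 cell homogenate (50 µg) was incubated with compound for 20 min at 37 °C in the dark. Superoxide production was started with 200 µM NADPH and chemiluminescence followed for 30 min. AUC was taken as ROS production. DPI was the positive control. IC50 given as mean ± SEM of three experiments on different days using cells from different passages.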

[3] = Cytotoxicity against human KBVIN cells after 3 days by SRB assay; type: functional, cell-based
Method in brief: (§1)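 Cell lines kept in RPMI-1640 with […], 0.25% sodium bicarbonate, 10% FBS and 100 µg/mL kanamycin. Freshly trypsinized cells seeded at 1500-7500 cells/well. Compounds added from DMSO-diluted stock, 3 days culture. Attached cells fixed with cold 50% TCA, stained with 0.4% SRB, bound dye solubilized, absorbance read at 562 nm.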

DU-145 [4] = assay: Cytotoxicity against human DU145 cells after 3 days by SRB assay; type: functional, cell-based; method in brief: as §1
[5] = biological target: T1, NF-kappa-B inhibitor alpha (Mus musculus) (UniProt Q9Z1E3); assay: Inhibition of IkappaB-alpha degradation in LPS-stimulated mouse BV2 cells at 1 to 2 uM measured after 15 to 120 mins post stimulation by Western blot analysis; type: cell-based; settings: BV-2
T1 sequence (whole entry): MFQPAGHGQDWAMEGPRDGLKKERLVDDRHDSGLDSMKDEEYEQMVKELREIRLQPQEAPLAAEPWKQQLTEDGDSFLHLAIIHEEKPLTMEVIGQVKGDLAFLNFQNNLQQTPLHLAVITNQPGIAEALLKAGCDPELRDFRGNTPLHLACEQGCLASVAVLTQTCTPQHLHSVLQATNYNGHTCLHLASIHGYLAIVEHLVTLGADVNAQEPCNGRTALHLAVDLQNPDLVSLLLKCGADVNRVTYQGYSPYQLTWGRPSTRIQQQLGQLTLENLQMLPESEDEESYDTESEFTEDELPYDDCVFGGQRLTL
Method in brief: (§2)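 BV2 microglia in DMEM with 5% FBS were pretreated with compound or solvent, then stimulated with LPS 0.5 µg/mL for 15 to 120 min. Western blots were probed for iNOS, cytosolic IκBα, and cytosolic and nuclear p65. Membranes were blocked in 5% milk/PBST, primary antibody overnight at 4 °C, HRP secondary 1 h, ECL detection. Signals normalized to β-actin; at least three independent experiments.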

KB [6] = assay: Cytotoxicity against human KB cells after 3 days by SRB assay; type: functional, cell-based; method in brief: as §1
A549 [7] = assay: Cytotoxicity against human A549 cells after 3 days by SRB assay; type: functional, cell-based; method in brief: as §1
[8] = biological target: Transcription factor p65 (Mus musculus) (UniProt Q04207); assay: Inhibition of NF-kappaB p65 activation/translocation in LPS-stimulated mouse BV2 cells assessed as down regulation of iNOS at 1 to 2 uM measured after 15 to 120 mins post stimulation by Western blot analysis; type: cell-based; settings: BV-2; method in brief: as §2
Sequence of Transcription factor p65 (Mus musculus) (Q04207 whole entry): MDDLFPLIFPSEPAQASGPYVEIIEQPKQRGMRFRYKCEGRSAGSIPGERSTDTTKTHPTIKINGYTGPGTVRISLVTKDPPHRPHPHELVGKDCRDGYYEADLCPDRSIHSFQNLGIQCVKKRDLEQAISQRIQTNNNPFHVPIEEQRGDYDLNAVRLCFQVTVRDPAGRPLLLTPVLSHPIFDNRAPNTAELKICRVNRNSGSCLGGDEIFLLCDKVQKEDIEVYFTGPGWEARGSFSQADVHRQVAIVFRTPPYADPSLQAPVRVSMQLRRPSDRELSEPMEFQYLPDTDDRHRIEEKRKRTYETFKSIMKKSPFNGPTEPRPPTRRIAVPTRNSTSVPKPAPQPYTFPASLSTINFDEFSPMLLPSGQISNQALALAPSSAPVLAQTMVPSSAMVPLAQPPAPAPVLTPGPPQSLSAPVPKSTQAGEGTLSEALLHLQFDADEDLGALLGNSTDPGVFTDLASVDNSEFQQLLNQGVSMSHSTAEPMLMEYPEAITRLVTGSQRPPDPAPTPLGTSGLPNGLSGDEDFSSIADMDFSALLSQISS

[9] = biological target: T1, NF-kappa-B inhibitor alpha (Mus musculus); assay: Inhibition of IkappaB-alpha degradation in LPS-stimulated mouse BV2 cells at 2 to 4 uM measured after 15 to 120 mins post stimulation by Western blot analysis; type: cell-based; settings: BV-2; method in brief: as §2
[10] = biological target: Transcription factor p65 (Mus musculus) (UniProt Q04207); assay: Inhibition of NF-kappaB p65 activation/translocation in LPS-stimulated mouse BV2 cells assessed as down regulation of iNOS at 2 to 4 uM measured after 15 to 120 mins post stimulation by Western blot analysis; type: cell-based; settings: BV-2; method in brief: as §2
[11] = Growth inhibition of human KBVIN cells at 20 ug/mL after 3 days by SRB assay; type: functional; settings: 72 h, read-out: GI
Method in brief: (§3)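 Cells grown in RPMI-1640 (10% FBS, HEPES, bicarbonate, kanamycin), trypsinized and seeded at 1500-7500 cells/well. Compound given from DMSO-diluted stock, 3 days culture. Cells fixed with cold 50% trichloroacetic acid, stained with 0.4% sulforhodamine B, dye solubilized and absorbance measured at 562 nm.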

A549 [12] = assay: Growth inhibition of human A549 cells at 20 ug/mL after 3 days by SRB assay; type: functional; settings: A549, 72 h, read-out: GI; method in brief: as §3
DU-145 [13] = assay: Growth inhibition of human DU145 cells at 20 ug/mL after 3 days by SRB assay; type: functional; settings: DU-145, 72 h, read-out: GI; method in brief: as §3
KB [14] = assay: Growth inhibition of human KB cells at 20 ug/mL after 3 days by SRB assay; type: functional; settings: 72 h, read-out: GI; method in brief: as §3
[15] = Homo sapiens, KBVIN, 72 h, read-out: EC50
[16] = Homo sapiens, DU-145, 72 h, read-out: EC50
[17] = Homo sapiens, KB, 72 h, read-out: EC50
[18] = Homo sapiens, A549, 72 h, read-out: EC50

SMILES | IC50 [1] | IC50 [2] | EC50 [3, 15] | EC50 (DU-145 [4]; [16]) | EC50 (KB [6]; [17]) | EC50 (A549 [7]; [18]) | EC50 ([3]; kbvin) | EC50 (DU-145 [4]; du-145) | EC50 (KB [6]; kb) | EC50 (A549 [7]; a549) | further results
c1ccc2c(c1)[I+]c1ccccc1-2 [DIPHENYLENEIODONIUM] | Not Active | 0.65 µM |  |  |  |  |  |  |  |  | 
COc1ccc(/C=C/C(=O)c2cc(C(=O)/C=C/c3ccc(OC)c(OC)c3)c(O)cc2O)cc1OC | Not Active | 49.1 µM | 7.02 µM | 8.63 µM | 8.18 µM | 9.14 µM |  |  |  |  | inhibition [5]: Active; inhibition [8]: Active
COc1cccc(/C=C/C(=O)c2cc(C(=O)/C=C/c3cccc(OC)c3OC)c(O)cc2O)c1OC | Not Active | 89 µM | 5.14 µM | 2.45 µM | 2.06 µM | 4.38 µM |  |  |  |  | inhibition [9]: Active; inhibition [10]: Active
COc1ccc(OC)c(/C=C/C(=O)c2cc(C(=O)/C=C/c3cc(OC)ccc3OC)c(O)cc2O)c1 | Not Active | 95 µM |  |  | 40.1 µM |  |  |  |  |  | inhibition of growth at 20 µg/mL [11]: < 50%; inhibition of growth at 20 µg/mL (A549 [12]): < 50%; inhibition of growth at 20 µg/mL (DU-145 [13]): < 50%
Cc1ccc(/C=C/C(=O)c2cc(C(=O)/C=C/c3ccc(C)o3)c(O)cc2O)o1 | Not Active | 60.4 µM |  |  |  |  | Not Active | Not Active | Not Active | Not Active | 
COc1ccc(/C=C/C(=O)c2cc(C(=O)/C=C/c3ccc(OC)c(OC)c3OC)c(O)cc2O)c(OC)c1OC | Not Active | 70.9 µM |  |  |  |  | Not Active | Not Active | Not Active | Not Active | 
COC(=O)[C@@H](N)CCCNC(=N)N[N+](=O)[O-] [L-NAME] | Not Active |  |  |  |  |  |  |  |  |  | 
Cc1c(C)c2c(c(C)c1O)CCC(C)(C(=O)O)O2 (configuration not stated) [TROLOX] |  |  |  |  |  |  |  |  |  |  | IC50 ([1]; read-out: IC50): 30.2 µM
CC(=O)c1cc(C(=O)/C=C/c2ccc3c(c2)OCO3)c(O)cc1O | Not Active | 72 µM | 17.2 µM | 16.3 µM | 17.2 µM | 19.4 µM |  |  |  |  | 
O=C(/C=C/c1ccccc1)c1cc(C(=O)/C=C/c2ccccc2)c(O)cc1O | Not Active | 122 µM | 1.57 µM | 1.7 µM | 1.62 µM | 4.08 µM |  |  |  |  | 
O=C(/C=C/c1ccco1)c1cc(C(=O)/C=C/c2ccco2)c(O)cc1O | Not Active | 49.6 µM |  |  |  |  | Not Active | Not Active | Not Active | Not Active | 
COc1cc(OC)c(OC)cc1/C=C/C(=O)c1cc(C(C)=O)c(O)cc1O | Not Active | 73 µM |  |  |  |  | Not Active | Not Active | Not Active | Not Active | 
CC(=O)c1cc(C(=O)/C=C/C=C/c2ccccc2)c(O)cc1O | Not Active | 120 µM |  |  |  |  | Not Active | Not Active | Not Active | Not Active | 
COc1ccc(/C=C/C(=O)c2cc(C(=O)/C=C/c3ccc(OC)cc3)c(O)cc2O)cc1 | Not Active | 150 µM | 34 µM |  |  |  |  |  |  |  | inhibition of growth at 20 µg/mL (KB [14]): < 50%; inhibition of growth at 20 µg/mL (A549 [12]): < 50%; inhibition of growth at 20 µg/mL (DU-145 [13]): < 50%
Cc1ccsc1/C=C/C(=O)c1cc(C(=O)/C=C/c2sccc2C)c(O)cc1O | Not Active | 81.4 µM |  |  |  |  | Not Active | Not Active | Not Active | Not Active | 
COc1cccc(/C=C/C(=O)c2cc(C(=O)/C=C/c3cccc(OC)c3)c(O)cc2O)c1 | Not Active | 127 µM | 2.07 µM | 1.86 µM | 2.88 µM | 8.76 µM |  |  |  |  | 
O=C(/C=C/c1ccccn1)c1cc(C(=O)/C=C/c2ccccn2)c(O)cc1O | Not Active | 76.8 µM | 11 µM | 2.85 µM | 2.93 µM | 13.7 µM |  |  |  |  | 
